Test results published in ChEMBL document CHEMBL1156914, “Novel inhibitors of dengue virus methyltransferase: discovery by in vitro-driven virtual screening on a desktop computer grid” (J Med Chem, 2010).

Experiments:
[1] = molecular target: T1, Genome polyprotein (dengue virus type 2, UniProt P12823); assay: Inhibition of Dengue virus type 2 NS5 RNA methyltransferase SAM site
[2] = Cytotoxicity against human A549 cells after 48 hrs; type: cell-based
[3] = molecular target: T1, Genome polyprotein; assay: Inhibition of Dengue virus type 2 NS5 RNA methyltransferase SAM site with 0.1 % TX100
[4] = test system: dengue virus type 2; assay: Antiviral activity against Dengue virus type 2 infected in human A549 cells assessed as decrease in viral E protein production by cell-based flavivirus immunodetection assay; type: functional, organism-based
[5] = molecular target: T1, Genome polyprotein; assay: Inhibition of Dengue virus type 2 NS5 RNA methyltransferase RNA site
[6] = molecular target: T1, Genome polyprotein; assay: Inhibition of Dengue virus type 2 NS5 RNA methyltransferase RNA site with 0.1 % TX100
Outline: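 Detergent-sensitivity variant of the SPA methyl-transfer assay: 0.1% Triton X-100 added to the reaction mix. Otherwise 25 nM DENV2 MTase, 40 nM biotinylated RNA, 20 min room-temperature preincubation, 0.56 μM [3H]AdoMet. Counts read after bead stop. Duplicate wells.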

[7] = molecular target: T1, Genome polyprotein; assay: Inhibition of Dengue virus type 2 NS5 RNA methyltransferase by spin-down assay
[8] = molecular target: T1, Genome polyprotein; assay: Inhibition of Dengue virus type 2 NS5 RNA methyltransferase at 8 nM enzyme concentration
[9] = molecular target: T1, Genome polyprotein; assay: Inhibition of Dengue virus type 2 NS5 RNA methyltransferase at 80 nM enzyme concentration

T1 sequence (P12823 2489-3388 limits assumed): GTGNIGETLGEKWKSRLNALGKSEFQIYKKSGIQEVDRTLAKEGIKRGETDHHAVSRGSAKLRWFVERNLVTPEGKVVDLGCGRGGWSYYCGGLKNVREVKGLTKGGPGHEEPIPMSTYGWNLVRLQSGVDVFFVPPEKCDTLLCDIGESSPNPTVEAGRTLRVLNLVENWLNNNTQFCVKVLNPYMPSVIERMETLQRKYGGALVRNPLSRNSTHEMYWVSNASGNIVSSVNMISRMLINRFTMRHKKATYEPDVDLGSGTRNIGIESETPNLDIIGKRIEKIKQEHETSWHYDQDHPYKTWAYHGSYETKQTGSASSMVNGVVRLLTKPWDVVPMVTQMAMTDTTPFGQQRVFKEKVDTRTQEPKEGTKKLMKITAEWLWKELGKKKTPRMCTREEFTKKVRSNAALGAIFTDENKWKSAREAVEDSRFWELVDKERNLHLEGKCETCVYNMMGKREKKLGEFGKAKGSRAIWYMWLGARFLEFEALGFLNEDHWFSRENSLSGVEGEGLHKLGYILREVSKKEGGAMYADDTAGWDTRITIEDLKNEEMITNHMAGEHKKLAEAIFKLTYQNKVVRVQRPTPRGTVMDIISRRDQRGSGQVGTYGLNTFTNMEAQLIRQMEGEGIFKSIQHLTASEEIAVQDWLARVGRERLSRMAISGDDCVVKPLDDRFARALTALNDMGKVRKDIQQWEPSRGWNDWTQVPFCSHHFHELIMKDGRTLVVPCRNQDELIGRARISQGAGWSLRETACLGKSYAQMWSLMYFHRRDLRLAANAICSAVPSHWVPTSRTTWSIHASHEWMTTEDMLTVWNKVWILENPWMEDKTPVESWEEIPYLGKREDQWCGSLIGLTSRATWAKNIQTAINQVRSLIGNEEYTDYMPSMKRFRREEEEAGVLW

Structure (SMILES)	IC50 [1] [µM]	IC50 [3] [µM]	IC50 [5] [µM]	IC50 [6] [µM]	other results
O=C(O)c1cnc2c([N+](=O)[O-])cccc2c1O	14.3	14.3			CC50 at 48 h [2]: > 100 µM; EC50 [4]: > 100 µM
NC(=O)C1=CN(Cc2ccccc2)C=CC1	25.3	> 100			
O=C(Cn1ccc(=O)[nH]c1=O)Nc1ccc(O)c([N+](=O)[O-])c1	29	> 100			
Cc1cc(/C=N\NC(=O)Nc2ccccc2)c(C)n1-c1cc(C(=O)O)cc(C(=O)O)c1			20.3	> 100	
Cc1ccc(C23CC4CC(CC(C(=O)Nc5cccc(C(=O)O)c5)(C4)C2)C3)cc1			37.5	> 100	
O=C(O)c1cccc(NC(=O)c2ccc(CSc3ccc(Br)cc3)cc2)c1			7.99	> 100	
COc1ccc(/C=C2/CN(CCCC(=O)O)C(=O)C2=O)cc1	8.78	4.47			IC50 [7]: 10.5 µM; CC50 at 48 h [2]: > 100 µM; EC50 [4]: > 100 µM
COc1cc(/C=C2/NC(=O)N(Cc3ccc(Cl)cc3Cl)C2=O)ccc1O[C@H](C)C(=O)O			11.3	> 100	
O=C1NC(=O)/C(=C\c2ccc(O)cc2)N1	27.6	> 100			
CCN(CC)c1ccc(/C=N\Nc2ccc(Cl)c(C(=O)O)c2)c(O)c1			13.5	87.1	CC50 at 48 h [2]: 75.1 µM; EC50 [4]: 50 µM
O=S(=O)(Nc1ccccc1)c1cc(S(=O)(=O)Nc2ccccc2)c2cc(O)ccc2c1	21.1	> 100			
CCOc1cc(/C=C2\C(=O)N(c3ccc4ccccc4c3)N=C2C)ccc1OCCC(=O)O			7.11	> 100	
O=C(O)c1ccccc1C(=O)Nc1nc(-c2ccc3ccccc3c2)cs1			14.5	> 100	
O=C(c1cccc([N+](=O)[O-])c1)c1no[n+]([O-])c1C(=O)c1cccc([N+](=O)[O-])c1	31.4	> 100			
Cc1ccc(Cl)cc1NS(=O)(=O)c1ccc(NS(=O)(=O)c2ccc3ccccc3c2)cc1			9.28	64.2	CC50 at 48 h [2]: 22.7 µM; EC50 [4]: 12 µM
COc1cc(NS(=O)(=O)c2ccc(NC(=O)/C=C/c3cccc4ccccc34)cc2)nc(OC)n1			6.83	> 100	
Cc1ccc(C)c(C(=O)C2=C(O)C(=O)N(CCc3ccccc3)[C@@H]2c2ccc(O)cc2)c1	9.84	> 100			
COc1cc(CNc2ccc(C(=O)O)cc2)ccc1OCc1ccccc1Cl			13.2	> 100	
COc1ccc2c(c1)C(CC(=O)O)CN2Cc1ccccc1 (stereo unspecified)	27.5	> 100			
Cc1cc(O)c2c(c1)C(=O)c1cc(O)cc(O)c1C2=O [EMODIN]	16.9	79.8			CC50 at 48 h [2]: 30.7 µM; EC50 [4]: 10.9 µM

Continued, in another order:

IC50 [1] [µM]	IC50 [3] [µM]	IC50 [5] [µM]	IC50 [6] [µM]	Structure (SMILES)	other results
29.9	> 100			O=C(O)c1ccc(S(=O)(=O)c2ccc(C(=O)O)cc2)cc1	
16.1	> 100			Cc1cc(C(=O)CSc2nc(N)cc(=O)[nH]2)c(C)n1Cc1ccc2c(c1)OCO2	
4.29	> 25			O=C(CCCCC(=O)N/N=C/c1ccc(O)cc1O)N/N=C/c1ccc(O)cc1O	
9.62	> 100			Cc1ccccc1COc1ccc(C(=O)[C@@H]2C(=O)C(=O)N(Cc3ccncc3)[C@H]2c2cccc(O)c2)cc1	
		4.42	44.5	O=C(O)CCC(=O)N1NC(c2c(O)nc3ccc(Cl)cc3c2-c2ccccc2)=C[C@@H]1c1ccc(Br)cc1	CC50 at 48 h [2]: > 100 µM; EC50 [4]: > 100 µM
		12.4	> 100	O=C(O)COc1ccccc1/C=N\NC(=O)Cc1csc(Nc2cccc(C(F)(F)F)c2)n1	
		7.56	7.14	O=S(=O)(O)c1cccc(NNc2ccc(Nc3ccccc3)cc2)c1	IC50 [8]: 7.62 µM; IC50 [7]: 10.7 µM; CC50 at 48 h [2]: > 100 µM; IC50 [9]: 10.2 µM; EC50 [4]: > 100 µM
		11.9	> 100	Cc1c(CC(=O)N[C@@H](Cc2c[nH]c3ccc(O)cc23)C(=O)O)c(=O)oc2cc3occ(C(C)(C)C)c3cc12	
		4.8	4.91	O=C(O)c1ccccc1/C=N/NC(=O)c1cc(-c2ccco2)nc2ccccc12	IC50 [7]: 4.34 µM; CC50 at 48 h [2]: > 100 µM; EC50 [4]: > 100 µM
		8.81	> 100	O=C(N/N=C\c1ccccc1C(=O)O)c1ccc(COc2ccc3ccccc3c2)cc1	
		2.81	19.5	O=C(O)COc1ccc(Br)cc1/C=C1\CC/C(=C\c2cc(Br)ccc2OCC(=O)O)C1=O	CC50 at 48 h [2]: > 100 µM; EC50 [4]: > 100 µM
12.8	> 100			O=C1C(=O)N(Cc2cccnc2)[C@H](c2cccc(Oc3ccccc3)c2)/C1=C(/O)c1ccco1	
		17.6	> 100	N#Cc1c(NC(=O)c2cccc(S(=O)(=O)Nc3ccc(C(=O)O)cc3)c2)sc2c1CCCC2	
2.91	> 25			COc1ccc(CN(CC[C@@H](c2ccccc2)c2ccco2)C(=O)c2ccoc2)cc1	
